In brackets after ≈: the same amount, converted by molar mass. Where only a bound is given, the exact number is not on record here.

The results in this text go back to ChEMBL document CHEMBL1649111, “Restoration of susceptibility of intracellular methicillin-resistant Staphylococcus aureus to beta-lactams: comparison of strains, cells, and antibiotics” (Antimicrob Agents Chemother, 2008).

Assay [1] has as its system Staphylococcus aureus. Description: Antimicrobial activity against intracellular beta-lactamase negative methicillin-susceptible Staphylococcus aureus ATCC 25923 infected in human keratinocytes assessed as increase in bacterial count from original inoculum at low compound concentration after 24 hrs at pH 7.4. The class given is functional. In short, it runs like this:
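Primary human skin keratinocytes or Calu-3 bronchial epithelial cells infected with MSSA ATCC 25923 at 5 × 10⁷ to 1 × 10⁸ bacteria/ml, 2 h internalization. Postphagocytosis inoculum 1.5 × 10⁶ to 3.0 × 10⁶ CFU/mg protein. Cloxacillin concentration range for 24 h; CFU/mg protein change vs. inoculum (n = 3). Hill fit gives Emin/Emax; static concentration by graphical interpolation.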

Assay [2] deals with Staphylococcus aureus. Briefly: Antimicrobial activity against beta-lactamase negative methicillin-susceptible Staphylococcus aureus ATCC 25923 infected in human THP-1 cells assessed as increase in bacterial count from original inoculum at low compound concentration after 24 hrs at pH 7.4. Format: functional.
The test system of assay [3] is Staphylococcus aureus. Briefly: Antimicrobial activity against hospital acquired methicillin-resistant Staphylococcus aureus ATCC 33591 infected in human THP-1 cells assessed as decrease in bacterial count from original inoculum at high compound concentration after 24 hrs at pH 7.4. The class given is functional.
In assay [4] the test system is Staphylococcus aureus. Description: Antimicrobial activity against beta-lactamase negative methicillin-susceptible Staphylococcus aureus ATCC 25923 infected in human THP-1 cells assessed as decrease in bacterial growth after 24 hrs at pH 7.4. Particulars: ATCC 25923, THP-1, 24 h. Format: functional, organism-based.
For assay [5], the system named is Staphylococcus aureus. Description: Antimicrobial activity against constitutive beta-lactamase negative methicillin-resistant Staphylococcus aureus COL NRS100 by broth microdilution method at pH 7.4. Format: functional. A general note: Dilution methods test growth across graded concentrations, often in twofold steps.
Assay [6] deals with Staphylococcus aureus. Description: Antimicrobial activity against hospital acquired methicillin-resistant and vancomycin-intermediate Staphylococcus aureus NRS18 obtained from patient with wound, skin and soft tissue infection by broth microdilution method at pH 7.4. Format: functional. In short, it runs like this: (§1)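 Minimal inhibitory concentration by broth microdilution at pH 7.4, read in mg/liter. The MRSA genotype was confirmed by mecA PCR, and the SCCmec subgroup was assigned by multiplex PCR.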

The subject of assay [7] is Staphylococcus aureus. Description: Antimicrobial activity against hospital acquired methicillin-resistant and vancomycin-intermediate Staphylococcus aureus NRS126 obtained from patient with bloodstream infection by broth microdilution method at pH 7.4. The class given is functional. Put shortly: as §1
In assay [8] the test system is Staphylococcus aureus. Description: Antimicrobial activity against hospital acquired methicillin-resistant Staphylococcus aureus ATCC 33591 by broth microdilution method at pH 5.5. The class given is functional.
Assay [9] concerns Staphylococcus aureus. Description: Antimicrobial activity against hospital acquired methicillin-resistant Staphylococcus aureus N4120210 obtained from urinary tract infection patient by broth microdilution method at pH 5.5. Format: functional. Particulars: N4120210, Urine.
The subject of assay [10] is Staphylococcus aureus. Briefly: Antimicrobial activity against Panton-valentine leukocidin positive community acquired methicillin-resistant Staphylococcus aureus N4090440 obtained from wound infection of patient by broth microdilution method at pH 5.5. Format: functional.
For assay [11], the system named is Staphylococcus aureus. Description: Antimicrobial activity against hospital acquired methicillin-resistant and vancomycin-intermediate Staphylococcus aureus NRS126 obtained from patient with bloodstream infection by broth microdilution method at pH 5.5. The class given is functional.
Assay [12] concerns Staphylococcus aureus. Description: Antimicrobial activity against animal acquired methicillin-resistant Staphylococcus aureus N7112046 by broth microdilution method at pH 5.5. Format: functional.
In assay [13] the test system is Staphylococcus aureus. Briefly: Antimicrobial activity against hospital acquired methicillin-resistant and vancomycin-intermediate Staphylococcus aureus NRS18 obtained from wound, skin and soft tissue infection of patient infected in human THP-1 cells assessed as increase in bacterial count from original inoculum at low compound concentration after 24 hrs at pH 5.5. The class given is functional. Put shortly: (§2)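 Human THP-1 macrophages infected with each S. aureus strain. Cloxacillin added extracellularly at about 0.01× to 100× the broth MIC measured at pH 5.5, with gentamicin 0.5 mg/liter to stop extracellular growth. Incubated 24 h. CFU counted per mg cell protein as change from the post-phagocytosis inoculum, n = 3. Emin, Emax and EC50 from a Hill fit; static concentration by graphical interpolation.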

For assay [14], the system named is Staphylococcus aureus. Briefly: Antimicrobial activity against hospital acquired methicillin-resistant Staphylococcus aureus ATCC 33591 infected in human THP-1 cells assessed as decrease in bacterial count from original inoculum at high compound concentration after 24 hrs at pH 5.5. Format: functional. In short, it runs like this:
(§3)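 Bacteria phagocytosed by unactivated human THP-1 macrophages, then incubated 24 h with extracellular antibiotic at about 0.01× to 100× the pH 5.5 broth MIC. CFU per mg cell protein counted against the original inoculum, n = 3. A Hill-equation fit (slope factor 1) gave Emin and Emax, extrapolated to infinitely low and high concentration, and EC50. Static concentration was graphically interpolated.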

In assay [15] the test system is Staphylococcus aureus. Briefly: Antimicrobial activity against Panton-valentine leukocidin positive community acquired methicillin-resistant Staphylococcus aureus NRS192 obtained from patient with pneumonia and septic arthritis infected in human THP-1 cells assessed as decrease in bacterial count from original inoculum at high compound concentration after 24 hrs at pH 5.5. The class given is functional. In short, it runs like this:
as §3

In assay [16] the test system is Staphylococcus aureus. Description: Antimicrobial activity against hospital acquired methicillin-resistant and vancomycin-intermediate Staphylococcus aureus NRS18 obtained from wound, skin and soft tissue infection of patient infected in human THP-1 cells assessed as decrease in bacterial count from original inoculum at high compound concentration after 24 hrs at pH 5.5. The class given is functional. Put shortly: as §3

Assay [17] concerns Staphylococcus aureus. Briefly: Antimicrobial activity against beta-lactamase negative methicillin-susceptible Staphylococcus aureus ATCC 25923 infected in human THP-1 cells assessed as decrease in bacterial growth after 24 hrs at pH 5.5. The class given is functional, organism-based. Particulars: ATCC 25923, THP-1, 24 h. In short, it runs like this: as §3
For assay [18], the system named is Staphylococcus aureus. Description: Antimicrobial activity against hospital acquired methicillin-resistant Staphylococcus aureus ATCC 33591 infected in human THP-1 cells assessed as decrease in bacterial growth after 24 hrs at pH 5.5. Conditions: ATCC 33591, THP-1, 24 h. Format: functional, organism-based. In short, it runs like this: as §3
For assay [19], the system named is Staphylococcus aureus. Description: Antimicrobial activity against hospital acquired methicillin-resistant Staphylococcus aureus N4120032 obtained from wound infection opf patient infected in human THP-1 cells assessed as decrease in bacterial growth after 24 hrs at pH 5.5. Format: functional, organism-based. Conditions: N4120032, THP-1, 24 h. In short, it runs like this:
as §3

Assay [20] deals with Staphylococcus aureus. Briefly: Antimicrobial activity against hospital acquired methicillin-resistant Staphylococcus aureus N4120210 obtained from urinary tract infection of patient infected in human THP-1 cells assessed as decrease in bacterial growth after 24 hrs at pH 5.5. Conditions: N4120210, THP-1, Urine. Format: functional, organism-based. In short, it runs like this:
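THP-1 macrophages were infected, then incubated 24 h with cloxacillin at extracellular concentrations from about 0.01× to 100× the MIC measured in broth at pH 5.5, with gentamicin 0.5 mg/liter to block extracellular growth. CFU per mg cell protein were counted as change from the original inoculum (n = 3). A Hill-equation fit gave Emax, EC50 (multiples of MIC) and static concentration.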

The subject of assay [21] is Staphylococcus aureus. Description: Antimicrobial activity against Panton-valentine leukocidin positive community acquired methicillin-resistant Staphylococcus aureus N4042228 infected in human THP-1 cells assessed as decrease in bacterial growth after 24 hrs at pH 5.5. The class given is functional, organism-based. Conditions: N4042228, THP-1, 24 h. Put shortly:
as §3

Assay [22] has as its system Staphylococcus aureus. Briefly: Antimicrobial activity against hospital acquired methicillin-resistant and vancomycin-intermediate Staphylococcus aureus NRS18 obtained from wound, skin and soft tissue infection of patient infected in human THP-1 cells assessed as decrease in bacterial growth after 24 hrs at pH 5.5. Format: functional, organism-based. Particulars: NRS18, THP-1, 24 h. In short, it runs like this:
as §3

Assay [23] concerns Staphylococcus aureus. Description: Bacteriostatic activity against hospital acquired methicillin-resistant Staphylococcus aureus N4120032 infected in human THP-1 cells assessed as decrease in bacterial growth after 24 hrs at pH 5.5. Format: functional. In short, it runs like this: as §2

For the molecule `Cc1onc(-c2ccccc2Cl)c1C(=O)N[C@@H]1C(=O)N2[C@@H]1SC(C)(C)[C@@H]2C(=O)O` [CLOXACILLIN], the log10cfu in assay [1] amounted to 2.64; in assay [2] it was 1.79; in assay [3], 0.55; in [13], 2.07; in [14], 0.55; in assay [15], 0.68. The log10cfu in assay [16] is 0.57. Also, the EC50 in assay [4] worked out at 0.27 µg/mL (≈ 0.619 µM); in assay [17], 4.44 ×MIC; in assay [18] it was 4.25 ×MIC; in assay [19] it was 9.26 ×MIC; in assay [20], 8.51 ×MIC; in assay [21] it was 10.8 ×MIC. The EC50 in assay [22] stood at 3.96 ×MIC. Moreover, the minimal inhibitory concentration (MIC) was greater than 512 µg/mL in [5]; 8 µg/mL (≈ 18.4 µM) in [6]; 16 µg/mL (≈ 36.7 µM) in [7]; 0.06 µg/mL (≈ 0.138 µM) in [8]; 0.06 µg/mL (≈ 0.138 µM) in [9]; 0.03 µg/mL (≈ 0.0688 µM) in assay [10]. Also, the MIC came to 0.06 µg/mL (≈ 0.138 µM) in [11] and 0.125 µg/mL (≈ 0.287 µM) in assay [12]. Besides, the Activity in assay [23] was found to be 33.1 ×MIC.

As usually defined, the MIC is the lowest concentration found to suppress growth. High values mean a less susceptible organism, low ones a more susceptible organism.
